In ChEMBL document CHEMBL3259666, “Discovery of a neuroprotective chemical, (S)-N-(3-(3,6-dibromo-9H-carbazol-9-yl)-2-fluoropropyl)-6-methoxypyridin-2-amine [(-)-P7C3-S243], with improved druglike properties” (J Med Chem, 2014):
Active and inactive are the calls of the source. The calls are words filed in the database; no cut-off is given here.

Columns and labels:
Translocator protein = Translocator protein (Homo sapiens, UniProt P30536); test: Inhibition of TSPO (unknown origin)
Mus musculus [1] = test: Toxicity in C57Bl/6 mouse assessed as effect on weight up to 40 mg/kg/day, ip bid administered for 21 days; format: organism-based; parameters: route intraperitoneal; details: in vivo, 504 h
Mus musculus [2] = test: Toxicity in C57Bl/6 mouse assessed as effect on behavior up to 40 mg/kg/day, ip bid administered for 21 days; format: organism-based; parameters: route intraperitoneal; details: in vivo, 504 h
Mus musculus [3] = test: Toxicity in C57Bl/6 mouse assessed as effect on appearance up to 40 mg/kg/day, ip bid administered for 21 days; format: organism-based; parameters: route intraperitoneal; details: in vivo, 504 h
Mus musculus [4] = test: Neuroprotective activity in wild type C57BL/J6 mouse assessed as survival of newborn hippocampal neurons at 10 uM, icv administered for 7 days by BrdU staining-based immunohistochemical analysis relative to vehicle-treated control; format: functional, organism-based
Method in brief: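 Adult (12 week old) C57BL/J6 mice, environmentally deprived; compound infused via osmotic minipump into left lateral ventricle at 0.5 μL/h for 7 days. BrdU IP 50 mg kg–1 day–1 for 6 days during infusion; perfusion 24 h after last BrdU. BrdU+ cells in SGZ/dentate gyrus of contralateral hemisphere counted in every fifth 40 μm section, normalized to dentate gyrus volume; mean ± SEM.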

Mus musculus [5] = test: Neuroprotective activity in substantia nigra of C57Bl/6 mouse neurogenesis model assessed as protection from MPTP-induced cell death in mature neurons at 5 mg/kg/day, ip bid administered for 21 days by immunohistochemical analysis relative to vehicle-treated control; format: functional, organism-based
Method in brief: (§1)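 MPTP model in adult male C57Bl/6 mice, individually housed 1 week. MPTP free base 30 mg/kg/day IP for 5 days. From day 6 (24 h after the last MPTP dose), compound or vehicle given IP twice daily for 21 days. Mice were then perfused with 4% paraformaldehyde. SNc sectioned at 30 μm intervals and every fourth section stained for TH (DAB, hematoxylin counterstain). TH+ cells counted blinded; mean ± SEM, compared with vehicle + MPTP.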

Mus musculus [6] = test: Neuroprotective activity in substantia nigra of C57Bl/6 mouse neurogenesis model assessed as protection from MPTP-induced cell death in mature neurons at 10 mg/kg/day, ip bid administered for 21 days by immunohistochemical analysis relative to vehicle-treated control; format: functional; details: route intraperitoneal; method in brief: as §1
Mus musculus [7] = test: Neuroprotective activity in wild type C57BL/J6 mouse assessed as survival of newborn hippocampal neurons at 0.1 to 10 uM, icv administered for 7 days by BrdU staining-based microscopy relative to vehicle-treated control; format: functional, organism-based
Method in brief: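 Adult (12-week) wild-type C57BL/J6 mice. Compound infused ICV into the left lateral ventricle by osmotic minipump at 0.5 μL/h for 7 days, with BrdU 50 mg/kg/day IP for 6 days. Perfused 24 h after the last BrdU dose. BrdU antigen unmasked (formamide/SSC at 65 °C, then 2 M HCl); anti-BrdU staining. BrdU+ cells in the contralateral dentate gyrus SGZ counted in every fifth 40 μm section and normalised to dentate gyrus volume.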

Translocator protein, sequence (P30536 whole entry): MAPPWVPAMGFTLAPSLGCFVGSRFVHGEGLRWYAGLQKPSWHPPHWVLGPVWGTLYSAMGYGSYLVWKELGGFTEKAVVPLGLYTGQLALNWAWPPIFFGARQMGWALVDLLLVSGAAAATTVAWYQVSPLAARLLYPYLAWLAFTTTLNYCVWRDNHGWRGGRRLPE

Structure (SMILES) | IC50 (Translocator protein) [nM] | Activity (Mus musculus [1]) | Activity (Mus musculus [2]) | Activity (Mus musculus [3]) | Activity (Mus musculus [4]) | Activity (Mus musculus [5]) | Activity (Mus musculus [6]) [%] | Activity (Mus musculus [7])
COc1cccc(NCC(F)Cn2c3ccc(Br)cc3c3cc(Br)ccc32)c1 (configuration not stated) | 2000 | Non-toxic | Non-toxic | Non-toxic | Active | Active | 75 | 
[N-]=[N+]=NCC(F)Cn1c2ccc(Br)cc2c2cc(Br)ccc21 (configuration not stated) |  |  |  |  | inactive |  |  | 
COc1cccc(NC[C@@H](F)Cn2c3ccc(Br)cc3c3cc(Br)ccc32)n1 | 680 |  |  |  |  | inactive |  | inactive
NCC(O)Cn1c2ccc(Br)cc2c2cc(Br)ccc21 (configuration not stated) |  |  |  |  | Active |  |  | 
